A selection: hits, their analogues and other compounds. The true share with any hit is near 3%.
Wee1 degr inh = Wee1 degradation inhibitors, primary screen, cell-based, HeLa, Wee1K328M-luciferase, luminescence. Wee1-like protein kinase (Homo sapiens), P30291. HeLa Luc-Wee1K328M stability; 100% = proteasome inhibitor MG132 effect. reporter increase, % at 5 µM. 1.2% of 220,000 active. AID 1321, 2008;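 active = activation above the mean of all tested compounds plus 3 SD, set per screening run, cut at about 8.8% in these data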;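 also: cells exposed to compound for 20 h before luminescence read; 0% = DMSO alone and 100% = MG132 at 30 µM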
Target sequence (P30291 whole entry K328M): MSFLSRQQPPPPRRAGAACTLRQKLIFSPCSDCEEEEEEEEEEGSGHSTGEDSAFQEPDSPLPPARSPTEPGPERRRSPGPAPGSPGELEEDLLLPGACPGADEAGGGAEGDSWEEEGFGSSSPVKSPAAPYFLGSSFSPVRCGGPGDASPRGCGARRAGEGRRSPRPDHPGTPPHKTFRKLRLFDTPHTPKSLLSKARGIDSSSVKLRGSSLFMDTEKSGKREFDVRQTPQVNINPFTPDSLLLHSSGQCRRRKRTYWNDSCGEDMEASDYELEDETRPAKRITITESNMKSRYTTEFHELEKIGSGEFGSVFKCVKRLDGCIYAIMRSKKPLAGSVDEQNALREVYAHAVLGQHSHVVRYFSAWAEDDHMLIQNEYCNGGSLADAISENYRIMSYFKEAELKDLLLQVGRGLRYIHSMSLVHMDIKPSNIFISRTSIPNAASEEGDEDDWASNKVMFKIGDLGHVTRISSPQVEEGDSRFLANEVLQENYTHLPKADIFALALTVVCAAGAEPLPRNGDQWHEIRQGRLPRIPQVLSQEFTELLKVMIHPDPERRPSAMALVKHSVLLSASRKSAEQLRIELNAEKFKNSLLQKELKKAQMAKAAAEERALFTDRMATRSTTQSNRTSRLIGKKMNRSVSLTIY
NPY-Y1 PAM-ag = NPY-Y1 receptor potentiators or agonists, primary screen, cell-based. AID 1304, 2008. Neuropeptide Y receptor type 1 (Homo sapiens), P25929. activation, % at 3.6 µM. 0.37% of 220,000 active. NPY-Y1 expressing cells, potentiator/agonist activation; in the data active = activation above about 33%, passing the limit was not always enough;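 also: cells stimulated with NPY at EC10 then isoproterenol at EC100; 0% = low agonist plus stimulus and 100% = saturating agonist plus stimulus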
Hsp70 activator = Hsp70 transcriptional activators, primary screen, cell-based, HeLa, Hsp70 promoter luciferase, luminescence, 10 µM. HeLa Hsp70 promoter luciferase reporter; scaled: vehicle 0, proteasome-inhibitor control 100%. activation, % at 10 µM. 0.04% of 200,000 active. AID 1203, 2008;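 active = activation above the mean across all tested compounds plus 3 SD, cutoff set per campaign, cut at about 5.5% in these data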;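 also: 100% = MG132 at 30 µM as the positive control and 0% = DMSO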
NPY Y1 blocker = NPY-Y1 receptor antagonists, primary screen, cell-based. Neuropeptide Y receptor type 1 (Homo sapiens), P25929. HEK293-CNG Y1 cells, membrane potential fluorescence; NPY at EC95, then isoproterenol. inhibition, % at 3.6 µM. 1% of 200,000 active. AID 1040, 2008;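 active = inhibition above the campaign mean inhibition of all tested compounds plus 3 SD, cut at about 20% in these data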;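 also: 0% = DMSO wells given NPY plus isoproterenol and 100% = isoproterenol alone without NPY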
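Material: Y1- and CNG-channel-expressing HEK293 cells / Probe or stimulus: NPY 25 nM then isoproterenol 1 µM plus Ro 20-1724 25 µM / Doses: 3.6 µM single dose, DMSO 0.4% / Schedule: compound incubation 1 h at room temperature, readout 45 min post-stimulation / Signal: membrane potential fluorescence / Benchmarks: isoproterenol-only wells as full block versus NPY-plus-isoproterenol wells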
NPY-Y2 PAM-ag = NPY-Y2 potentiators or agonists, primary screen, cell-based | cells expressing NPY-Y2, potentiator/agonist read-out | AID 1359, 2008 | activation, % at 3.6 µM | Neuropeptide Y receptor type 2 (Homo sapiens), P49146 | 0.45% of 220,000 active; in the data active = activation above about 27%;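 also: cells stimulated with NPY near EC25 plus isoproterenol at EC100; 0% = vehicle plus submaximal agonist and 100% = vehicle plus saturating agonist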
NPY-Y2 antag = NPY-Y2 receptor antagonists, primary screen, cell-based. Neuropeptide Y receptor type 2 (Homo sapiens), P49146. NPY-Y2 expressing cells, antagonist mode. inhibition, % at 2.7 µM. 0.99% of 140,000 active; in the data active = inhibition above about 17%;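 also: 0% = vehicle with agonist challenge and 100% = reference antagonist with challenge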
NPY-Y2 confirm = NPY-Y2 potentiators or agonists, confirmation, cell-based; activation, % at 3.6 µM; cell-based NPY-Y2 potentiator/agonist assay; 20% of 450 active; shares compounds with NPY-Y2 PAM-ag; in the data active = activation above about 33%
NPY-Y1 potentiator = NPY-Y1 potentiators or agonists, counter-screen for NPY-Y2 potentiator project, cell-based, fluorescence; shares compounds with NPY-Y2 PAM-ag; Y1 HEK293-CNG cells, membrane potential fluorescence; activation, % at 3.6 µM; 20% of 450 active; AID 1651, 2009; in the data active = activation above about 45%;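 also: cells stimulated with submaximal NPY then isoproterenol with phosphodiesterase inhibitor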
NPY-Y1 ag 2 = NPY-Y1 direct agonists, selectivity assay for NPY-Y2 potentiator project, cell-based, fluorescence; shares compounds with NPY-Y2 PAM-ag; HEK293 Y1-CNGC, membrane potential fluorescence, agonism; activation, % at 3.6 µM; 37% of 450 active;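 active = activation above the mean of DMSO-only control wells plus 3 SD, cut at about 18% in these data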;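 also: cells stimulated with 1 µM isoproterenol plus the PDE inhibitor Ro 20-1724; 0% = isoproterenol with DMSO and no NPY and 100% = 40 nM NPY; Y1 agonists lower the membrane potential dye signal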
CNGC inh = CNGC cAMP sensor activity inhibitors, counter-screen for NPY-Y2 potentiator project, cell-based, HEK293-CNG parental, membrane potential fluorescence; shares compounds with NPY-Y2 PAM-ag; isoproterenol cAMP; inhibition, % at 3.6 µM; 32% of 450 active;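 active = inhibition above the control-well mean plus 3 SD of those wells, cut at about 22% in these data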;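 also: 0% = DMSO with isoproterenol and 100% = DMSO without isoproterenol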
Y2 agonist ctr = NPY-Y2 direct agonists, counter-screen for NPY-Y2 potentiator project, cell-based, fluorescence. 56% of 450 active. HEK293 Y2/CNGC cells, membrane potential fluorescence, agonist mode. activation, % at 3.6 µM. shares compounds with NPY-Y2 PAM-ag. AID 1710, 2009;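 active = activation above the mean of solvent-only control wells plus 3 SD, cut at about 10% in these data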;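 also: cells stimulated by isoproterenol with no NPY added so direct agonism is tested; 0% = DMSO with isoproterenol alone and 100% = NPY at EC100 plus isoproterenol; agonism lowers probe fluorescence through less cAMP and CNG channel opening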
* = called active by the depositor; · = no result shown.

SMILES	Wee1 degr inh	NPY-Y1 PAM-ag	Hsp70 activator	NPY Y1 blocker	NPY-Y2 PAM-ag	NPY-Y2 antag	NPY-Y2 confirm	NPY-Y1 potentiator	NPY-Y1 ag 2	CNGC inh	Y2 agonist ctr
O=C(COC(=O)CCc1nc2ccccc2c(=O)[nH]1)NCc1ccc(F)cc1	-1	-17	·	·	102*	·	-3	-4	-13	-2	-6
COc1ccc(NC(=S)NC(NC(=O)c2cccc(Cl)c2)C(Cl)(Cl)Cl)c([N+](=O)[O-])c1 (stereo not given)	-1	39	0	-9	37*	-8	22	33	20*	20	33*
O=C(Cc1ccc(Cl)cc1)Nc1cccc(S(=O)(=O)Nc2ccccc2F)c1	-1	38	0	-8	38*	-4	14	22	13	16	20*
Oc1ccc(Cl)cc1Cc1cc(Cl)ccc1O	5	65	0	-8	62*	-4	39*	35	36*	28*	32*
CN(C)c1ccc(-c2nn3c(-c4ccc(Cl)cc4)nnc3s2)cc1	-2	3	0	5	2	4	·	·	·	·	·
CC(C)(C)NC(=O)/C(=C\c1ccccc1F)NC(=O)c1ccc([N+](=O)[O-])cc1	1	2	0	2	-3	·	·	·	·	·	·
Nc1ncccc1OCc1ccc(Cl)c(Cl)c1	2	6	·	·	-11	·	·	·	·	·	·
CN(C)C=Nc1ncc2c3ccccc3n(CCN(C)C)c2c1C#N	-3	-37	0	-3	101*	2	-7	-11	-23	-12	-15
Nc1ccccc1NC1CCCCC1	0	33	0	-3	36*	·	21	34	17	26*	24*
O=C1C(=O)c2ccc(-c3ccccc3)cc2-c2ccccc21	1	-1	0	-1	3	-1	·	·	·	·	·
CCS(=O)(=O)N1Cc2ccccc2CC1C(=O)Nc1ncc(C)s1 (stereo not given)	0	-23	0	1	-3	·	·	·	·	·	·
CCCOC(=O)NC(CC)COC(=O)Nc1cccc(C)c1C (stereo not given)	0	12	0	4	33*	4	-5	-1	-2	-4	5
c1ccc2c(-c3csc(-c4ccncc4)n3)c[nH]c2c1	4	34	0	-11	33*	·	28	53*	51*	39*	34*
OC(COc1ccc(-c2ccccc2)cc1)CN1CCOCC1 (stereo not given)	1	10	0	3	56*	·	-5	-11	3	2	2
O=C(CC1C(=O)NCCN1Cc1c(F)cccc1Cl)NCCCn1cccn1 (stereo not given)	-2	13	·	·	11	·	·	·	·	·	·
CCCn1c(CCC(=O)O)nc2cc(S(N)(=O)=O)ccc21	-1	7	·	·	104*	·	-3	-2	-16	0	-11
CS(=O)(=O)N1CCc2cc(-c3csc(NC(=O)Cc4cccs4)n3)ccc21	-1	-7	0	-10	36*	4	-9	-27	-29	-12	-14
O=C(N/N=C\c1ccc(Cl)cc1)C1=NOC2COC3(CCN(c4ccc([N+](=O)[O-])cc4)CC3)OCC12 (stereo not given)	-3	13	·	·	45*	·	10	-13	16	8	27*
COc1cccc(C2=CC(c3cccc(OC)c3OC(F)F)n3nnnc3N2)c1 (stereo not given)	1	-11	0	8	-6	0	·	·	·	·	·
Cc1ccc(NS(=O)(=O)c2cc(C(=O)NCc3ccccn3)ccc2Cl)cc1	-3	5	0	3	-5	3	·	·	·	·	·
O=c1[nH]c(=O)n(-c2ccccc2)c2c1C(C(F)(F)F)(C(F)(F)F)N=C(CCC1CCCCC1)N2	-3	8	0	-4	-1	6	·	·	·	·	·
COc1ccc(NC(=O)c2c(OC)cccc2OC)c(OC)c1	-1	1	0	0	28*	-1	9	10	14	13	17*
CC(C)OC(=O)C(C)Nc1n[nH]c(=S)[nH]c1=O (stereo not given)	2	3	0	2	73*	·	1	-2	10	-1	11*
Cc1ccc(S(=O)(=O)N2CCN(CC(=O)N/N=C\c3ccc(Cl)c([N+](=O)[O-])c3)CC2)cc1	3	22	0	-4	27*	-3	14	20	14	25*	12*
O=C(Nc1ccc(S(=O)(=O)Nc2nccs2)cc1)c1cc(-c2ccccc2Cl)nc2ccccc12	0	10	0	-2	34*	5	14	17	6	8	10
COc1cccc(N2CCN(C(=O)CCCCCNc3nc(=S)[nH]c4ccccc34)CC2)c1	-1	8	0	3	6	·	·	·	·	·	·
O=C(NCC1CCCO1)c1cc(-c2ccco2)nc2ccccc12 (stereo not given)	1	6	0	9	1	-2	·	·	·	·	·
C/C(Cn1nc([N+](=O)[O-])cc1C)=N\NC(=O)c1cccc(Br)c1	-1	-12	1	-1	6	0	·	·	·	·	·

Screening data deposited in PubChem by The Scripps Research Institute Molecular Screening Center.
